KCNQ1 inh: human KCNQ1 channel inhibition; CHO-K1 KCNQ1, FluxOR thallium flux fluorescence; stronger effect = higher value; B-score at 10 µM; actives 1.3% (n = 310,000); AID 2642;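 active means compounds whose thallium flux B-score, printed positive for inhibition, exceeds three library SD while starting fluorescence stays within three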;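 further: channel opened by potassium depolarization with thallium stimulus after 20 min compound exposure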
KCNQ1 pot: potentiates or activates the human KCNQ1 potassium channel | CHO-K1 KCNQ1, thallium flux FluxOR fluorescence; stronger effect = higher value | actives 0.35% (n = 310,000) | AID 2648 | B-score at 10 µM | P51787;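 active means fluorescence ratio B-score, a plate-corrected score, at least three library SD, with initial intensity B-score within 5 SD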
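Assay system: CHO-K1 cells stably expressing KCNQ1. Medium: assay buffer for compound exposure, DMSO matched across wells. Timing: 37 °C overnight plating, 90-min dark dye load, 20-min compound pretreatment. Signal: kinetic FluxOR fluorescence, 10 s baseline plus 110 s post-stimulus.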
KCNK9 block: human KCNK9 channel inhibition. Q9NPC2. HEK293 KCNK9, FluxOR thallium flux fluorescence; stronger effect = lower value. B-score at 10 µM. actives 1.2% (n = 310,000). AID 488922;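 active means ratio B-score over 3 SD below the library mean, with starting fluorescence within 5 SD of its mean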;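 further: negative B-score means less thallium flux so channel inhibition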
KCNK3 block: human KCNK3 channel inhibition, primary screen | O14649 | CHO-KCNK3 thallium flux, FluxOR fluorescence; stronger effect = lower value | B-score at 10 µM | actives 0.84% (n = 340,000);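 active means B-score under library mean minus 4 SD, starting fluorescence ratio at most library mean plus 5 SD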;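 further: more negative B-score means stronger inhibition of thallium flux through KCNK3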
hERG rescue: compounds protecting human hERG from proarrhythmic drug block; activation (rescue from dofetilide block), less the hit threshold, % at 10 µM; CHO-hERG, FluxOR thallium flux, dofetilide IC70 present; actives 0.51% (n = 310,000); Q12809; AID 1511;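 active means activation above the mean of controls blocked by dofetilide plus 5 SD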;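 further: thallium influx through hERG after potassium depolarization seen as dye fluorescence rise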
Kir21 block: inhibitors of mouse Kir2.1 inward-rectifier potassium channel; P35561; HEK293-Kir2.1, FluxOR thallium flux fluorescence; stronger effect = lower value; B-score at 10 µM; actives 0.85% (n = 310,000); AID 1672;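 active means fluorescence ratio B-score at or below minus 3 SD of library scores, with starting-brightness B-score within 2 SD, cut at about -4.2 in these data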;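 further: channel flux triggered by added potassium and thallium sulfate stimulus; B-score of peak minus minimum fluorescence over baseline after thallium stimulus; more negative B-score means stronger Kir2.1 block with less thallium influx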
KCNK3 confirm: confirmation of human KCNK3 two-pore domain potassium channel inhibitors | shares compounds with KCNK3 block | CHO-KCNK3 thallium flux, FluxOR fluorescence; 0% buffer, 100% carvedilol maximal block | ratio percent of control, % at 10 µM | actives 99% (n = 2,400) | AID 651638;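 active means ratio percent of control, averaged over triplicates, above buffer control mean plus 5 SD, cut at about 64% in these data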;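 further: ratio is the fluorescence rise from min to max over baseline after thallium stimulus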
KCNK3 noninduced: counter-screen for KCNK3 inhibitors: effect in non-induced cells. shares compounds with KCNK3 block. non-induced KCNK3 parental cells, FluxOR thallium flux; stronger effect = lower value. thallium flux ratio (lower = more inhibition) at 10 µM. actives 40% (n = 2,400);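 active means thallium flux ratio, averaged over three wells, more than 5 SD below the buffer control mean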;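 further: host cells are CHO cells without KCNK3 induction; ratio is peak minus trough fluorescence over baseline then normalized to buffer controls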
Starred values were filed as active, the others as inactive; i = inactive; · = no result shown. This is a sample that favours compounds with a hit; in the whole collection about 3.8% have one here.

SMILES | KCNQ1 inh | KCNQ1 pot | KCNK9 block | KCNK3 block | hERG rescue | Kir21 block | KCNK3 confirm | KCNK3 noninduced
O=c1[nH]c(=O)n(-c2cccc3ccccc23)c(O)c1/C=N/N1CCCCCC1 | i | i | i | i | -3.1 | -0.43 | · | ·
O=c1c2ccccc2nc(/C=C\c2ccccc2[N+](=O)[O-])n1-c1ccccc1O | i | i | i | -10* | -14.1 | 0.64 | 112.0* | 0.142*
COc1ccc(C(O)P(=O)(OC(C)C)OC(C)C)cc1 (stereo not drawn) | i | i | i | i | -9.3 | -0.08 | · | ·
CCCCn1nc(C)c(C(=O)O)c1Cl | i | i | i | i | -12.2 | -0.19 | · | ·
CCC(C(=O)N1CCC2(CC1)OCCO2)n1c2ccccc2c2nc(=O)cc(C)n21 (stereo not drawn) | i | i | i | -10.3* | -6.7 | 0.44 | 89.7* | i
